Legend:
[1] = Partition coefficient in an aqueous 1-octanol buffer system by the shake-flask method; format: physicochemical; conditions: 1-octanol/aqueous buffer
Outline: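 LogP_app by shake-flask in aqueous buffer/1-octanol at pH 7.4 (ionic strength 0.10 M NaCl), 23±1.0 °C. Aqueous-phase compound concentration measured spectrophotometrically; values are means of duplicate determinations run in triplicate.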

[2] = target: Serotonin 3 (5-HT3) receptor; assay: Binding affinity for 5-HT3 receptor of NG108-15 cells using [3H]GR-65630; format: cell-based
Outline: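 Competition binding against 1 nM [3H]GR65630 (84.2 Ci/mmol; KD 0.7 nM); nonspecific binding defined with […]. Incubation 30 min at room temperature, then filtration on presoaked glass fiber filters, ice-cold buffer wash, scintillation counting. Log concentration vs percent inhibition fitted by nonlinear least squares assuming 100% maximal inhibition; Ki from IC50 via Cheng-Prusoff.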

Row | logD [1] | Ki [2] [µM] | SMILES
1 | 1.16 |  | N=C(N)Nc1cc(Cl)c(Cl)c(Cl)c1
2 |  | > 10 | CC1N=C(N)N=C(N)N1c1cccc(Cl)c1 (stereo not given)
3 | -0.38 |  | N=C(N)NC(=N)Nc1cccc(Cl)c1
4 | -0.64 |  | NC(N)=Nc1cccc(Cl)c1
5 |  | 0.034 | NC1=Nc2cc(Cl)ccc2CN1
6 |  | 1.46 | Nc1nccc(Nc2cccc(Cl)c2)n1
7 |  | > 10 | Nc1ncnc(Nc2cccc(Cl)c2)n1
8 |  | > 10 | Nc1nc(Nc2cccc(Cl)c2)n[nH]1
9 |  | 0.725 | Nc1nc2ccc(Cl)cc2[nH]1
10 |  | > 10 | Nc1ncnc(Nc2ccc3ccccc3c2)n1
11 | 1.47 |  | N=C(N)NC(=N)Nc1cc(Cl)c(Cl)c(Cl)c1
12 |  | > 10 | CC1(C)N=C(N)N=C(N)N1c1cccc(Cl)c1
13 |  | > 10 | Nc1ncnc(Nc2ccccc2)n1 [AMANOZINE]
14 | -1.17 |  | N=C(N)NC(=N)Nc1ccccc1 [PHENYL BIGUANIDE]
15 | -1.32 |  | N=C(N)Nc1ccccc1 [PHENYLGUANIDINE]

— ChEMBL document CHEMBL1136652, “Conformationally-restricted analogues and partition coefficients of the 5-HT3 serotonin receptor ligands meta-chlorophenylbiguanide (mCPBG) and meta-chlorophenylguanidine (mCPG)” (Bioorg Med Chem Lett, 2003)
